Numbering of substitutions follows the chain as printed.
Tests used:
[1] = target: T1, LasR Y93F (Pseudomonas aeruginosa, UniProt P25084, Y93F); test: E. coli lasB-lux reporter assay, LasR Y93F; format: cell-based; details: read-out: EC50 in the plasB-lux assay; LasR Y93F; NR = non-responsive
T1 sequence (P25084 1-239 Y93F): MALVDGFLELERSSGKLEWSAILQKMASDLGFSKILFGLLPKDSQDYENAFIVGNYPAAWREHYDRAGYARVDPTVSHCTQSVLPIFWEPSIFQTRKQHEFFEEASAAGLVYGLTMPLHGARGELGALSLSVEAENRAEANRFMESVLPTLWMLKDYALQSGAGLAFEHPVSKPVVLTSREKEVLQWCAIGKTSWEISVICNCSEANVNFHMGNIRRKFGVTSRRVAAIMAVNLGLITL

[2] = target: T2, WT LasR LBD (Pseudomonas aeruginosa, UniProt P25084); test: Protein solubility assay, WT LasR LBD produced in E. coli; format: cell-based; details: induction at 25°C; 10 μM compound
T2 sequence (P25084 1-173 limits assumed): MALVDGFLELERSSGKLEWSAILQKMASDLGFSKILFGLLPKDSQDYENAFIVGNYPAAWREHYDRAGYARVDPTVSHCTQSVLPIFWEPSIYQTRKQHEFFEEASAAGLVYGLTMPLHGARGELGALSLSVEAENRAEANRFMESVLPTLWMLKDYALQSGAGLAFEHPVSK
Method in brief: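 E. coli BL21(DE3) with plasmid-borne 6xHis-WT LasR LBD were grown overnight, diluted 1:500 in LB with ampicillin and grown to OD600 0.5. Cells were induced with 1 mM IPTG plus test compound at 10 μM final, then shaken 4 h at 25°C or 37°C. Whole-cell lysate and soluble fractions were compared by band intensity. Fraction soluble = soluble band / whole-cell lysate band.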

[3] = target: T3, LasR T75V (Pseudomonas aeruginosa, UniProt P25084, T75V); test: E. coli lasB-lux reporter assay, LasR T75V; format: cell-based; details: read-out: EC50 in the plasB-lux assay; LasR T75V; NR = non-responsive
T3 sequence (P25084 1-239 T75V): T1 sequence (P25084 1-239 Y93F) with T75V, F93Y

[4] = system: pyocyanin production; details: cited from earlier work
[5] = target: T4, LasR Y93F/A127W (Pseudomonas aeruginosa, UniProt P25084, A127W/Y93F); test: E. coli lasB-lux reporter assay, LasR Y93F/A127W; format: cell-based; details: read-out: EC50 in the plasB-lux assay; LasR Y93F/A127W; NR = non-responsive
T4 sequence (P25084 1-239 Y93F/A127W): T1 sequence (P25084 1-239 Y93F) with A127W

[6] = target: T5, LasR A127W (Pseudomonas aeruginosa, UniProt P25084, A127W); test: E. coli lasB-lux reporter assay, LasR A127W; format: cell-based; details: read-out: EC50 in the plasB-lux assay, NR = non-responsive
T5 sequence (P25084 1-239 A127W): T1 sequence (P25084 1-239 Y93F) with F93Y, A127W

[7] = system: luciferase; test: Off-target inhibition of luciferase in the E. coli lasB-lux reporter strain; format: cell-based; details: high concentrations (>10 μM)
[8] = system: LasR; details: cited from earlier work
[9] = target: T6, LasR T75V/Y93F (Pseudomonas aeruginosa, UniProt P25084, T75V/Y93F); test: E. coli lasB-lux reporter assay, LasR T75V/Y93F; format: cell-based; details: read-out: EC50 in the plasB-lux assay; LasR T75V/Y93F
T6 sequence (P25084 1-239 T75V/Y93F): T1 sequence (P25084 1-239 Y93F) with T75V

[10] = target: T7, LasR T75V/Y93F/A127W (Pseudomonas aeruginosa, UniProt P25084, A127W/T75V/Y93F); test: E. coli lasB-lux reporter assay, LasR T75V/Y93F/A127W; format: cell-based; details: read-out: EC50 in the plasB-lux assay; LasR T75V/Y93F/A127W; NR = non-responsive
T7 sequence (P25084 1-239 T75V/Y93F/A127W): T1 sequence (P25084 1-239 Y93F) with T75V, A127W

## meta-bromo-thiolactone [mBTL, reference compound]
[1]
  EC50: 0.01 µM
[2]
  soluble WT LasR LBD: yielded soluble WT LasR LBD
[3]
  EC50: 0.006 µM
[4]
  effect on pyocyanin: inhibiting pyocyanin
[5]
  EC50: 0.009 µM
[6]
  EC50: 0.06 µM
[7]
  off-target inhibition of luciferase: caused off-target inhibition of luciferase
[8]
  activity on LasR: is a LasR agonist
[9]
  EC50: 0.01 µM
[10]
  EC50: 0.01 µM
